Measured values taken from ChEMBL document CHEMBL1156597, “Structure-activity relationship of kahalalide F synthetic analogues” (J Med Chem, 2008).

Experiments:
[1] = Cytotoxicity against human IGROV cells after 48 hrs by SRB assay; type: functional; conditions: for CC50: read-out: LC50 (the source's name)
Method in brief: (§1)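 Cells grown in RPMI 1640 with 10% FBS and penicillin/streptomycin at 37 °C and 5% CO₂, trypsinized, then seeded at 5 × 10³/well. After 18 h drug-free attachment, samples in DMSO/EtOH/PBS (0.5:0.5:99) were added for 48 h continuous exposure. Cells were fixed with cold TCA (1 h, 4 °C) and stained with SRB (10 min). Tris-solubilized stain read at 490 nm. Triplicate wells, mean ± SD; GI₅₀ derived.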

[2] = Cytotoxicity against human IGROV-ET cells after 48 hrs by SRB assay; type: functional; conditions: for CC50: read-out: LC50 (the source's name); method in brief: as §1
[3] = Cytotoxicity against human HeLa-APL cells after 48 hrs by SRB assay; type: functional; method in brief: as §1
[4] = system: SK-MEL-28; assay: Cytotoxicity against human SK-MEL-28 cells after 48 hrs by SRB assay; type: functional, cell-based; conditions: Homo sapiens, SK-MEL-28, 48 h; for CC50: read-out: LC50 (the source's name); method in brief: as §1
[5] = system: A549; assay: Cytotoxicity against human A549 cells after 48 hrs by SRB assay; type: functional, cell-based; conditions: Homo sapiens, A549, 48 h; method in brief: as §1
[6] = system: HT-29; assay: Cytotoxicity against human HT29 cells after 48 hrs by SRB assay; type: functional, cell-based; conditions: Homo sapiens, HT-29, 48 h; for CC50: read-out: LC50 (the source's name); method in brief: as §1
[7] = system: LNCaP; assay: Cytotoxicity against human LNcaP cells after 48 hrs by SRB assay; type: functional; conditions: for CC50: read-out: LC50 (the source's name); method in brief: as §1
[8] = system: K562; assay: Cytotoxicity against human K562 cells after 48 hrs by SRB assay; type: functional; conditions: K562, 48 h; for CC50: read-out: LC50 (the source's name); method in brief: as §1
[9] = system: HeLa; assay: Cytotoxicity against human HeLa cells after 48 hrs by SRB assay; type: functional; conditions: for CC50: read-out: LC50 (the source's name); method in brief: as §1
[10] = system: DU-145; assay: Cytotoxicity against human DU145 cells after 48 hrs by SRB assay; type: functional, cell-based; conditions: Homo sapiens, DU-145, 48 h; for CC50: read-out: LC50 (the source's name); for GI50: read-out: GI50; method in brief: as §1
[11] = system: PANC-1; assay: Cytotoxicity against human PANC1 cells after 48 hrs by SRB assay; type: functional; conditions: PANC-1, 48 h; for CC50: read-out: LC50 (the source's name); method in brief: as §1
[12] = system: LoVo; assay: Cytotoxicity against human LoVo cells after 48 hrs by SRB assay; type: functional; conditions: for CC50: read-out: LC50 (the source's name)
[13] = system: SK-BR-3; assay: Cytotoxicity against human SKBR3 cells after 48 hrs by SRB assay; type: functional; conditions: SK-BR-3, 48 h; for CC50: read-out: LC50 (the source's name); for GI50: read-out: GI50; method in brief: as §1

SMILES	CC50 [1]	CC50 [2]	LC50 (concentration giving 50% net cell kill) [3]	CC50 [4]	LC50 [5]	CC50 [6]	GI50 [7]	TGI [7]	CC50 [7]	CC50 [8]	CC50 [9]	CC50 [10]	CC50 [11]	CC50 [12]	CC50 [13]	GI50 ([5]; read-out: GI50)	GI50 [8]	TGI [8]	GI50 [12]	TGI [12]	further results
C/C=C1\NC(=O)[C@H](Cc2ccccc2)NC(=O)[C@@H](C(C)C)NC(=O)[C@@H]([C@H](C)CC)NC(=O)[C@H](NC(=O)[C@H](NC(=O)[C@H](CCCN)NC(=O)[C@H]2CCCN2C(=O)[C@H](NC(=O)[C@H](CCC(N)=O)NC(=O)[C@@H](NC(=O)[C@H](NC(=O)CCCC(C)C)C(C)C)[C@@H](C)O)C(C)C)[C@H](C)CC)[C@H](C)OC(=O)[C@H](C(C)C)NC1=O	0.619 µM	0.689 µM	1.3 µM	1.41 µM	1.87 µM	0.869 µM	3.12 µM	3.17 µM	1.51 µM	2.39 µM	1.02 µM	1.62 µM	2.48 µM	4.69 µM	2.72 µM	–	–	–	–	–	–
C/C=C1\NC(=O)[C@H](Cc2ccccc2)NC(=O)[C@@H](C(C)C)NC(=O)[C@@H]([C@H](C)CC)NC(=O)[C@H](NC(=O)[C@H](NC(=O)[C@H](CCCN)NC(=O)[C@H]2CCCN2C(=O)[C@H](NC(=O)[C@@H](NC(=O)[C@@H](NC(=O)[C@H](NC(=O)CCCNC(=N)N)C(C)C)[C@@H](C)O)C(C)C)C(C)C)[C@H](C)CC)[C@H](C)OC(=O)[C@H](C(C)C)NC1=O	0.624 µM	0.695 µM	1.31 µM	1.43 µM	1.89 µM	0.877 µM	3.93 µM	3.2 µM	1.52 µM	2.41 µM	1.03 µM	1.63 µM	2.51 µM	4.74 µM	2.75 µM	–	–	–	–	–	–
C/C=C1\NC(=O)[C@H](Cc2ccccc2)NC(=O)[C@@H](C(C)C)NC(=O)[C@@H]([C@H](C)CC)NC(=O)[C@H](NC(=O)[C@H](NC(=O)[C@H](CCCN)NC(=O)[C@H]2CCCN2C(=O)[C@H](NC(=O)[C@@H](NC(=O)[C@@H](NC(=O)[C@H](NC(=O)CCCCCCCCCCCCCCCCCCC)C(C)C)[C@@H](C)O)C(C)C)C(C)C)[C@H](C)CC)[C@H](C)OC(=O)[C@H](C(C)C)NC1=O	1.23 µM	1.21 µM	2.03 µM	0.432 µM	0.383 µM	0.877 µM	–	–	0.296 µM	0.91 µM	0.477 µM	2.03 µM	0.423 µM	0.96 µM	0.865 µM	1.88 µM	–	–	–	–	GI50 [4]: 0.905 µM; GI50 ([4]; read-out: GI50): 1.89 µM; GI50 [5]: 0.85 µM
C/C=C1\NC(=O)[C@H](Cc2ccccc2)NC(=O)[C@@H](C(C)C)NC(=O)[C@@H]([C@H](C)CC)NC(=O)[C@H](NC(=O)[C@H](NC(=O)[C@H](CCCN)NC(=O)[C@H]2CCCN2C(=O)[C@H](NC(=O)[C@@H]2CCCN2C(=O)[C@@H](NC(=O)[C@H](NC(=O)CCCC(C)C)C(C)C)[C@@H](C)O)C(C)C)[C@H](C)CC)[C@H](C)OC(=O)[C@H](C(C)C)NC1=O	0.632 µM	0.703 µM	1.32 µM	1.44 µM	1.91 µM	0.887 µM	0.347 µM	3.24 µM	1.54 µM	2.44 µM	1.04 µM	1.65 µM	2.54 µM	4.79 µM	2.78 µM	–	–	–	–	–	–
C/C=C1\NC(=O)[C@H](Cc2ccccc2)NC(=O)[C@@H](C(C)C)NC(=O)[C@@H]([C@H](C)CC)NC(=O)[C@H](NC(=O)[C@H](NC(=O)[C@H](CCCN)NC(=O)[C@H]2CCCN2C(=O)[C@H](NC(=O)CNC(=O)[C@@H](NC(=O)[C@H](NC(=O)CCCC(C)C)C(C)C)[C@@H](C)O)C(C)C)[C@H](C)CC)[C@H](C)OC(=O)[C@H](C(C)C)NC1=O	0.649 µM	0.722 µM	1.36 µM	1.48 µM	1.96 µM	0.911 µM	3.05 µM	3.32 µM	1.58 µM	2.5 µM	1.07 µM	1.7 µM	2.6 µM	4.92 µM	2.85 µM	–	2.57 µM	3.12 µM	10.7 µM	9.72 µM	–
C/C=C1\NC(=O)[C@H](Cc2ccccc2)NC(=O)[C@@H](C(C)C)NC(=O)[C@@H]([C@H](C)CC)NC(=O)[C@H](NC(=O)[C@H](NC(=O)[C@H](CCCN)NC(=O)[C@H]2CCCN2C(=O)[C@H](NC(=O)[C@H](NC(=O)[C@@H](NC(=O)[C@H](NC(=O)CCCC(C)C)C(C)C)[C@@H](C)O)C(C)C)C(C)C)[C@H](C)CC)[C@H](C)OC(=O)[C@H](C(C)C)NC1=O	0.631 µM	0.702 µM	1.32 µM	1.44 µM	1.91 µM	0.886 µM	2.44 µM	3.23 µM	1.54 µM	2.43 µM	1.04 µM	1.65 µM	2.53 µM	3.11 µM	2.31 µM	5.09 µM	4.29 µM	4.83 µM	3.31 µM	3.21 µM	GI50 [3]: 3.4 µM; TGI [3]: 3.04 µM; TGI [5]: 4.23 µM; GI50 [6]: 4.84 µM; TGI [6]: 3.93 µM; TGI [10]: 3.8 µM; GI50 [10]: 3.13 µM; GI50 [11]: 4.43 µM; TGI [11]: 4.92 µM; TGI [13]: 3.23 µM; GI50 [13]: 3.69 µM
C/C=C1\NC(=O)[C@H](Cc2ccccc2)NC(=O)[C@@H](C(C)C)NC(=O)[C@@H]([C@H](C)CC)NC(=O)[C@H](NC(=O)[C@H](NC(=O)[C@H](CCCN)NC(=O)[C@H]2CCCN2C(=O)[C@H](NC(=O)[C@H](C)NC(=O)[C@@H](NC(=O)[C@H](NC(=O)CCCC(C)C)C(C)C)[C@@H](C)O)C(C)C)[C@H](C)CC)[C@H](C)OC(=O)[C@H](C(C)C)NC1=O	0.533 µM	0.599 µM	1.35 µM	1.47 µM	1.94 µM	0.665 µM	2.8 µM	3.3 µM	1.57 µM	2.48 µM	1.06 µM	1.68 µM	2.58 µM	2.99 µM	2.17 µM	3.73 µM	4.32 µM	4.93 µM	2.68 µM	2.83 µM	GI50 [1]: 0.934 µM; GI50 ([1]; read-out: GI50): 2 µM; GI50 [2]: 0.863 µM; GI50 ([2]; read-out: GI50): 1.25 µM; GI50 [3]: 3.27 µM; TGI [3]: 3.1 µM; TGI [4]: 3.07 µM; GI50 ([4]; read-out: GI50): 3.45 µM; TGI [5]: 4.31 µM; GI50 [9]: 3.1 µM; TGI [9]: 2.83 µM; TGI [10]: 3.87 µM; GI50 [10]: 3.9 µM; TGI [13]: 2.96 µM; GI50 [13]: 3.25 µM
